# In ChEMBL document CHEMBL5329183, “Naphthylthiazoles: a class of broad-spectrum antifungals” (RSC Med Chem, 2023):
# Experiments:
# [1] = system: Escherichia coli; assay: Antibacterial activity against Escherichia coli JW55031 harboring tolC mutant assessed as inhibition of bacterial growth; type: functional
# [2] = system: Clostridioides difficile; assay: Antibacterial activity against Clostridium difficile ATCC BAA1870 assessed as inhibition of bacterial growth; type: functional
# [3] = system: Candida albicans; assay: Antifungal activity against wild type Candida albicans SC5314 assessed as inhibition of fungal growth; type: functional
# [4] = system: Staphylococcus aureus; assay: Antibacterial activity against Methicillin-resistant Staphylococcus aureus USA300 assessed as inhibition of bacterial growth; type: functional
# [5] = system: Escherichia coli; assay: Antibacterial activity against wild type Escherichia coli BW25113 assessed as inhibition of bacterial growth; type: functional
# [6] = system: Cryptococcus neoformans; assay: Antifungal activity against Cryptococcus neoformans NR 48773 assessed as inhibition of fungal growth incubated for 48 hrs by broth microdilution method; type: functional
# In short: (§1)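 Clinical isolate; CLSI broth microdilution over a range of concentrations (media listed: RPMI 1640, MOPS, YPD). MIC read as lowest concentration inhibiting growth by 50% after 48 h incubation at 35 °C.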
# [7] = system: Candida parapsilosis; assay: Antifungal activity against Candida parapsilosis ATCC 22019 assessed as inhibition of fungal growth incubated for 24 hrs by broth microdilution method; type: functional; conditions: Lodderomyces parapsilosis
# In short: (§2)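 Clinical isolate; CLSI broth microdilution over a range of concentrations (media listed: RPMI 1640, MOPS, YPD). MIC taken as lowest concentration giving 50% growth inhibition after 24 h at 35 °C.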
# [8] = system: Cryptococcus neoformans; assay: Antifungal activity against Cryptococcus neoformans NR 41298 assessed as inhibition of fungal growth incubated for 48 hrs by broth microdilution method; type: functional; in short: as §1
# [9] = system: Cryptococcus neoformans; assay: Antifungal activity against Cryptococcus neoformans NR 48767 assessed as inhibition of fungal growth incubated for 48 hrs by broth microdilution method; type: functional; in short: as §1
# [10] = system: Cryptococcus neoformans; assay: Antifungal activity against Cryptococcus neoformans NR 48770 assessed as inhibition of fungal growth incubated for 48 hrs by broth microdilution method; type: functional; in short: as §1
# [11] = system: Nakaseomyces glabratus; assay: Antifungal activity against Candida glabrata ATCC 66032 assessed as inhibition of fungal growth incubated for 24 hrs by broth microdilution method; type: functional; in short: as §2
# [12] = system: Nakaseomyces glabratus; assay: Antifungal activity against Candida glabrata ATCC MYA2950 assessed as inhibition of fungal growth incubated for 24 hrs by broth microdilution method; type: functional; in short: as §2
# [13] = system: Vero; assay: Cytotoxicity against African green monkey Vero cells assessed as inhibition of cell viability at 16 ug/ml incubated for 2 hrs by MTS assay; type: toxicity, cell-based; conditions: chlorocebus sabaeus, dose 16 µg/ml
# [14] = Antifungal activity against Cryptococcus gattii NR 43214 assessed as inhibition of fungal growth incubated for 48 hrs by broth microdilution method; type: functional, Cryptococcus gattii VGI
# In short: (§3)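 Broth microdilution per CLSI guidelines against clinical isolates, incubated at 35 °C for 24 h (Candida, Aspergillus) or 48 h (Cryptococcus). MIC was the lowest concentration giving 50% growth inhibition.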
# [15] = Antibacterial activity against Lactobacillus casei HM334 assessed as inhibition of bacterial growth; type: toxicity; conditions: lacticaseibacillus casei
# [16] = system: Candida albicans; assay: Antifungal activity against Candida albicans ATCC 10231 assessed as inhibition of fungal growth incubated for 24 hrs by broth microdilution method; type: functional; in short: as §3
# [17] = system: Cryptococcus neoformans; assay: Antifungal activity against Cryptococcus neoformans NR 41300 assessed as inhibition of fungal growth incubated for 48 hrs by broth microdilution method; type: functional; in short: as §1
# [18] = system: Cryptococcus neoformans; assay: Antifungal activity against Cryptococcus neoformans NR 41299 assessed as inhibition of fungal growth incubated for 48 hrs by broth microdilution method; type: functional; in short: as §1
# [19] = system: [Candida] auris; assay: Antifungal activity against Candida auris 381 assessed as inhibition of fungal growth incubated for 24 hrs by broth microdilution method; type: functional; conditions: Candidozyma auris; in short: as §2
# [20] = system: [Candida] auris; assay: Antifungal activity against Candida auris 382 assessed as inhibition of fungal growth incubated for 24 hrs by broth microdilution method; type: functional; conditions: Candidozyma auris; in short: as §2
# [21] = system: [Candida] auris; assay: Antifungal activity against Candida auris 383 assessed as inhibition of fungal growth incubated for 24 hrs by broth microdilution method; type: functional; conditions: Candidozyma auris; in short: as §2
# [22] = Antifungal activity against Cryptococcus gattii NR 43213 assessed as inhibition of fungal growth incubated for 48 hrs by broth microdilution method; type: functional, Cryptococcus gattii VGI; in short: as §3
# [23] = Antibacterial activity against Lactobacillus crispatus HM370 assessed as inhibition of bacterial growth; type: toxicity
# [24] = system: Candida albicans; assay: Antifungal activity against Candida albicans NR 29448 assessed as inhibition of fungal growth incubated for 24 hrs by broth microdilution method; type: functional; in short: as §2
# [25] = system: Cryptococcus neoformans; assay: Antifungal activity against Cryptococcus neoformans NR 48771 assessed as inhibition of fungal growth incubated for 48 hrs by broth microdilution method; type: functional; in short: as §1
# [26] = system: Candida parapsilosis; assay: Antifungal activity against Candida parapsilosis CAB 502638 assessed as inhibition of fungal growth incubated for 24 hrs by broth microdilution method; type: functional; conditions: Lodderomyces parapsilosis; in short: as §3
# [27] = Cytotoxicity against African green monkey Vero cells assessed as cell viability at 8 ug/ml incubated for 2 hrs by MTS assay; type: toxicity, cell-based; conditions: chlorocebus sabaeus, at 8 µg/mL, read-out: Activity
# In short: (§4)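 Vero cells were grown in MEM with 10% FBS, 1 mM sodium pyruvate and penicillin–streptomycin, then exposed to compounds for 2 h at 37 °C, 5% CO2, in triplicate. MTS was added for 3 h and OD490 read. Viability was expressed as % of DMSO-matched controls (mean ± SD).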
# [28] = system: Lactobacillus gasseri; assay: Antibacterial activity against Lactobacillus gasseri HM400 assessed as inhibition of bacterial growth; type: toxicity, organism-based
# [29] = Antifungal activity against Cryptococcus gattii NR 43209 assessed as inhibition of fungal growth incubated for 48 hrs by broth microdilution method; type: functional, Cryptococcus gattii VGI; in short: as §3
# [30] = system: Pichia kudriavzevii; assay: Antifungal activity against Candida krusei CAB 396420 assessed as inhibition of fungal growth incubated for 24 hrs by broth microdilution method; type: functional; in short: as §3
# [31] = Antifungal activity against Cryptococcus gattii NR 43210 assessed as inhibition of fungal growth incubated for 48 hrs by broth microdilution method; type: functional, Cryptococcus gattii VGI; in short: as §3
# [32] = Cytotoxicity against African green monkey Vero cells assessed as inhibition of cell viability incubated for 2 hrs by MTS assay; type: toxicity, cell-based; conditions: chlorocebus sabaeus; in short: as §4
# [33] = system: Pichia kudriavzevii; assay: Antifungal activity against Candida krusei ATCC 34135 assessed as inhibition of fungal growth incubated for 24 hrs by broth microdilution method; type: functional; in short: as §3
# [34] = Antifungal activity against Cryptococcus gattii NR 43216 assessed as inhibition of fungal growth incubated for 48 hrs by broth microdilution method; type: functional, Cryptococcus gattii VGI; in short: as §3
molecule,measurement,setting,value
Cc1nc(-c2ccc3ccccc3c2)sc1-c1nnc(N2CC[C@H](N(C)C)C2)o1,MIC,[1],> 64 µg/mL
same,MIC,[2],> 64 µg/mL
same,MIC,[3],8 µg/mL
same,MIC,[4],> 64 µg/mL
same,MIC,[5],> 64 µg/mL
CCCNc1nnc(-c2sc(-c3ccc4ccccc4c3)nc2C)o1,MIC,[1],> 64 µg/mL
same,MIC,[2],> 64 µg/mL
same,MIC,[3],> 64 µg/mL
same,MIC,[4],> 64 µg/mL
same,MIC,[5],> 64 µg/mL
Cc1nc(-c2ccc3ccccc3c2)sc1-c1nnc(N2CCC[C@@H]2CO)o1,MIC,[1],> 64 µg/mL
same,MIC,[2],16 µg/mL
same,MIC,[3],> 64 µg/mL
same,MIC,[4],> 64 µg/mL
same,MIC,[5],> 64 µg/mL
Cc1nc(-c2ccc3ccccc3c2)sc1-c1nnc(N2CC[C@@H](N(C)C)C2)o1,MIC,[1],32 µg/mL
same,MIC,[2],16 µg/mL
same,MIC,[3],32 µg/mL
same,MIC,[4],4 µg/mL
same,MIC,[5],> 64 µg/mL
C[C@@H]1[C@H](O)[C@@H](C)/C=C/C=C/C=C/C=C/C=C/C=C/C=C/[C@H](O[C@@H]2O[C@H](C)[C@@H](O)[C@H](N)[C@@H]2O)C[C@@H]2O[C@](O)(C[C@@H](O)C[C@@H](O)[C@H](O)CC[C@@H](O)C[C@@H](O)CC(=O)O[C@H]1C)C[C@H](O)[C@H]2C(=O)O [AMPHOTERICIN B],MIC,[6],1 µg/mL
same,MIC,[7],0.5 µg/mL
same,MIC,[8],1 µg/mL
same,MIC,[9],1 µg/mL
same,MIC,[10],1 µg/mL
same,MIC,[11],2 µg/mL
same,MIC,[12],1 µg/mL
same,Activity,[13],Toxic
same,MIC,[14],1 µg/mL
same,MIC,[15],> 128 µg/mL
same,MIC,[16],1 µg/mL
same,MIC,[17],1 µg/mL
same,MIC,[18],1 µg/mL
same,MIC,[19],0.5 µg/mL
same,MIC,[20],1 µg/mL
same,MIC,[21],1 µg/mL
same,MIC,[22],1 µg/mL
same,MIC,[23],> 128 µg/mL
same,MIC,[24],1 µg/mL
same,MIC,[25],1 µg/mL
same,MIC,[26],0.5 µg/mL
same,"viability at 2 h, 8 ug/ml",[27],58%
same,MIC,[28],> 128 µg/mL
same,MIC,[29],1 µg/mL
same,MIC,[3],1 µg/mL
same,MIC,[30],2 µg/mL
same,MIC,[31],1 µg/mL
same,CC50 at 2 h,[32],~8 µg/mL
same,MIC,[33],2 µg/mL
same,MIC,[34],1 µg/mL
Cc1nc(-c2ccc3ccccc3c2)sc1-c1nnc(NCC(=N)N)o1,MIC,[1],> 64 µg/mL
same,MIC,[2],64 µg/mL
same,MIC,[3],32 µg/mL
same,MIC,[4],> 64 µg/mL
same,MIC,[5],> 64 µg/mL
Cc1nc(-c2ccc3ccccc3c2)sc1-c1nnc(N2CCCCC2CN)o1 (stereo unspecified),MIC,[1],> 64 µg/mL
same,MIC,[2],32 µg/mL
same,MIC,[3],> 64 µg/mL
same,MIC,[4],> 64 µg/mL
same,MIC,[5],> 64 µg/mL
GENTAMICIN,MIC,[1],< 0.5 µg/mL
same,MIC,[5],< 0.5 µg/mL
Cc1nc(-c2ccc3ccccc3c2)sc1-c1nnc(N2CCC[C@H]2CO)o1,MIC,[1],> 64 µg/mL
same,MIC,[2],> 64 µg/mL
same,MIC,[3],> 64 µg/mL
same,MIC,[4],> 64 µg/mL
same,MIC,[5],> 64 µg/mL
CC(=O)NC[C@H]1CN(c2ccc(N3CCOCC3)c(F)c2)C(=O)O1 [LINEZOLID],MIC,[1],8 µg/mL
same,MIC,[2],1 µg/mL
same,MIC,[4],1 µg/mL
same,MIC,[5],> 64 µg/mL
